EC50 and Activity data for 9 compounds are collected here from ChEMBL document CHEMBL5344404, “Design and optimization of oestrogen receptor PROTACs based on 4-hydroxytamoxifen” (Eur J Med Chem, 2022).

The target of assay [1] is Estrogen receptor/E3 ubiquitin-protein ligase XIAP (Homo sapiens, UniProt P03372+P98170). In words: PROTAC activity at XIAP/ERalpha (unknown origin). It counts as protein assay.
Assay [2] has as its target T1, Protein cereblon/Estrogen receptor (Homo sapiens, UniProt P03372+Q96SW2). In words: PROTAC activity at CRBN/ERalpha in human MCF7 cells assessed as reduction in ERalpha protein level at 1 to 5 uM incubated for 24 hrs by Western blot analysis. Type of assay: cell-based. To be noted: dose 1-5 µM. An outline of the steps: (§1)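 MCF-7 breast cancer cells exposed to the PROTAC over a concentration series for 24 h. ERα in cell lysates then assessed by immunoblotting.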
Target sequence in this assay (P03372 whole entry, looked up): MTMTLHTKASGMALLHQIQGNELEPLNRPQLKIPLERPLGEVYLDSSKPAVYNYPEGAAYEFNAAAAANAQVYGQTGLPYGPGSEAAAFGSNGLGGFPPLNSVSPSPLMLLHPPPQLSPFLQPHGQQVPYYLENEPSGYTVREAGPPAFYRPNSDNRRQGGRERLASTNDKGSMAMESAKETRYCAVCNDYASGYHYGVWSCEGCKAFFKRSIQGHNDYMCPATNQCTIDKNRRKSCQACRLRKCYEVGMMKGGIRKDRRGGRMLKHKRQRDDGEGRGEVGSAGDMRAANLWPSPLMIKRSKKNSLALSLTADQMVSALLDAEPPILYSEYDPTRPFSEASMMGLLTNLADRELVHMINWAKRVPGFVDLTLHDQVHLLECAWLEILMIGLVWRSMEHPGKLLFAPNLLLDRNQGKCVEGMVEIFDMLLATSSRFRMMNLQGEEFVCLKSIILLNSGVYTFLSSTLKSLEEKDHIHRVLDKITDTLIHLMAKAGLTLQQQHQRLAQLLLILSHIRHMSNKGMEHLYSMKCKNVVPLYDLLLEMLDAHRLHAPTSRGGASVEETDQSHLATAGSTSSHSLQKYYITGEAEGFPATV
Target sequence in this assay (Q96SW2 whole entry, looked up): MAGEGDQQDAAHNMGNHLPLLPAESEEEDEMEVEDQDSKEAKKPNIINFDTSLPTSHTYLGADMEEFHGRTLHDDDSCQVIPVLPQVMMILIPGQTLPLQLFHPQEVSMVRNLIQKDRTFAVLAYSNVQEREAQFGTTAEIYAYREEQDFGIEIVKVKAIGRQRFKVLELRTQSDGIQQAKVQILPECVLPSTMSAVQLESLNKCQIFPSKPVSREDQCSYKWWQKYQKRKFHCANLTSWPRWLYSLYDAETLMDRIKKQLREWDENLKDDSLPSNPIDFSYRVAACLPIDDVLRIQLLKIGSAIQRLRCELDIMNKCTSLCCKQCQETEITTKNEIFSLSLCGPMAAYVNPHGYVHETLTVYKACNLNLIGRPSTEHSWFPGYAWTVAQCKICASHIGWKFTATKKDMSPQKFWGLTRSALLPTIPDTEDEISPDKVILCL

The target in assay [3] is T2, von Hippel-Lindau disease tumor suppressor/Estrogen receptor (Homo sapiens, UniProt P03372+P40337). The assay is described as follows: PROTAC activity at VHL E3 ligase/ERalpha in human MCF7 cells assessed as reduction in ERalpha protein level at 10 nM incubated for 24 hrs by Western blot analysis. Type of assay: cell-based. (In general: Immunoblotting shows a protein as a band on a membrane.)
Target sequence in this assay (P03372 whole entry, looked up): as the sequence (P03372 whole entry, looked up) above
Target sequence in this assay (P40337 whole entry, looked up): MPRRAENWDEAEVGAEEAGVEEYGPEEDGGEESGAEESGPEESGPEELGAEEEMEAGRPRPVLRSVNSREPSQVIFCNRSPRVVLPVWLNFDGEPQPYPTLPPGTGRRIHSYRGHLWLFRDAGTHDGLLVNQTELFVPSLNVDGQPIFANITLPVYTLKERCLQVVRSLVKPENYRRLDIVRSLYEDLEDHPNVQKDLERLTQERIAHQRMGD

Assay [4] addresses T2, von Hippel-Lindau disease tumor suppressor/Estrogen receptor. In words: PROTAC activity at VHL E3 ligase/ERalpha in human MCF7 cells assessed as reduction in ERalpha protein level incubated for 24 hrs by Western blot analysis. Type of assay: cell-based. In short, it runs like this: (§2)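 MCF-7 cells treated 24 h across a broad concentration range. ERα quantified on Western blots and normalized to GAPDH, then plotted against PROTAC concentration to give DC50 (concentration giving 50% protein degradation). Replicates: 2 biological for the CRBN series, triplicates for the VHL series.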
Target sequence in this assay (P03372 whole entry): as the sequence (P03372 whole entry, looked up) above
Target sequence in this assay (P40337 whole entry): as the sequence (P40337 whole entry, looked up) above

Assay [5] shares this target. The assay is described as follows: PROTAC activity at VHL E3 ligase/ERalpha in human T47D cells assessed as reduction in ERalpha protein level at 0.01 to 10 uM incubated for 24 hrs by Western blot analysis. Type of assay: cell-based. To be noted: dose 0.01-10 µM.
Target sequence in this assay (P03372 whole entry, looked up): as the sequence (P03372 whole entry, looked up) above
Target sequence in this assay (P40337 whole entry, looked up): as the sequence (P40337 whole entry, looked up) above
Assay [6] has the same target. The assay is described as follows: PROTAC activity at VHL E3 ligase/ERalpha in human MCF7 cells assessed as reduction in ERalpha protein level at 2500 nM pretreated with carfilzomib at 1 uM for 30 mins followed by compound addition and measured after 6 hrs by Western blot analysis. Type of assay: cell-based.
Target sequence in this assay (P03372 whole entry, looked up): as the sequence (P03372 whole entry, looked up) above
Target sequence in this assay (P40337 whole entry, looked up): as the sequence (P40337 whole entry, looked up) above
Assay [7] shares this target. In words: PROTAC activity at VHL E3 ligase/ERalpha in human MCF7 cells assessed as reduction in ERalpha protein level at 2500 nM pretreated with MLN4924 at 1 uM for 30 mins followed by compound addition and measured after 6 hrs by Western blot analysis. It counts as cell-based.
Target sequence in this assay (P03372 whole entry, looked up): as the sequence (P03372 whole entry, looked up) above
Target sequence in this assay (P40337 whole entry, looked up): as the sequence (P40337 whole entry, looked up) above
The target of assay [8] is T1, Protein cereblon/Estrogen receptor. The assay is described as follows: PROTAC activity at CRBN/ERalpha in human MCF7 cells assessed as reduction in ERalpha protein level at 1 uM measured after 24 hrs by Western blot analysis. It counts as cell-based. In short, it runs like this:
(§3)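 MCF-7 cells given the PROTAC at 1 µM for periods of 1–48 h, with DMSO controls held 48 h. Cell lysates immunoblotted for ERα.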
Target sequence in this assay (P03372 whole entry, looked up): as the sequence (P03372 whole entry, looked up) above
Target sequence in this assay (Q96SW2 whole entry, looked up): as the sequence (Q96SW2 whole entry, looked up) above

Assay [9] has the same target. The assay is described as follows: PROTAC activity at CRBN/ERalpha in human MCF7 cells assessed as reduction in ERalpha protein level at 5 to 10 uM measured after 24 hrs by Western blot analysis. Type of assay: cell-based. As to conditions: dose 5-10 µM. An outline of the steps: as §1
Target sequence in this assay (P03372 whole entry, looked up): as the sequence (P03372 whole entry, looked up) above
Target sequence in this assay (Q96SW2 whole entry, looked up): as the sequence (Q96SW2 whole entry, looked up) above
Assay [10] addresses T2, von Hippel-Lindau disease tumor suppressor/Estrogen receptor. In words: PROTAC activity at VHL/ERalpha (unknown origin). Type of assay: protein assay.
Target sequence in this assay (P03372 whole entry): as the sequence (P03372 whole entry, looked up) above
Target sequence in this assay (P40337 whole entry): as the sequence (P40337 whole entry, looked up) above
Assay [11] has the same target. In words: PROTAC activity at VHL E3 ligase/ERalpha in human MCF7 cells assessed as reduction in ERalpha protein level at 0.01 to 10 uM incubated for 24 hrs by Western blot analysis. It counts as cell-based. To be noted: dose 0.01-10 µM. An outline of the steps: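 MCF-7 cells incubated with the PROTAC at several concentrations for 24 h. Lysates analysed by immunoblotting for ERα.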
Target sequence in this assay (P03372 whole entry, looked up): as the sequence (P03372 whole entry, looked up) above
Target sequence in this assay (P40337 whole entry, looked up): as the sequence (P40337 whole entry, looked up) above

In assay [12] the target is T1, Protein cereblon/Estrogen receptor. The assay is described as follows: PROTAC activity at CRBN/ERalpha in human MCF7 cells assessed as reduction in ERalpha protein level at 1 uM measured after 1 to 12 hrs by Western blot analysis. Type of assay: cell-based. As to conditions: time 1-12 hrs. An outline of the steps: as §3
Target sequence in this assay (P03372 whole entry, looked up): as the sequence (P03372 whole entry, looked up) above
Target sequence in this assay (Q96SW2 whole entry, looked up): as the sequence (Q96SW2 whole entry, looked up) above
Assay [13] has the same target. In words: PROTAC activity at CRBN/ERalpha in human MCF7 cells assessed as reduction in ERalpha protein level incubated for 24 hrs by Western blot analysis. It counts as cell-based. An outline of the steps: as §2
Target sequence in this assay (P03372 whole entry): as the sequence (P03372 whole entry, looked up) above
Target sequence in this assay (Q96SW2 whole entry): as the sequence (Q96SW2 whole entry, looked up) above
The target is the same in assay [14]. The assay is described as follows: PROTAC activity at CRBN/ERalpha in human MCF7 cells assessed as reduction in ERalpha protein level at 1 uM pretreated with bortezomib at 1 uM for 1 hr followed by compound addition for 12 hrs by Western blot analysis. It counts as cell-based. An outline of the steps:
(§4)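 Rescue assay in MCF-7 cells. Cells pre-treated 1 h with bortezomib 1 µM or MLN4924 1 µM, then given the PROTAC at 1 µM for 12 h. ERα read by immunoblot.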
Target sequence in this assay (P03372 whole entry, looked up): as the sequence (P03372 whole entry, looked up) above
Target sequence in this assay (Q96SW2 whole entry, looked up): as the sequence (Q96SW2 whole entry, looked up) above

Assay [15] shares this target. The assay is described as follows: PROTAC activity at CRBN/ERalpha in human MCF7 cells assessed as reduction in ERalpha protein level at 1 uM pretreated with MLN4924 at 1 uM for 1 hr followed by compound addition for 12 hrs by Western blot analysis. Type of assay: cell-based. An outline of the steps: as §4
Target sequence in this assay (P03372 whole entry, looked up): as the sequence (P03372 whole entry, looked up) above
Target sequence in this assay (Q96SW2 whole entry, looked up): as the sequence (Q96SW2 whole entry, looked up) above

In general, EC50 refers to the midpoint of the concentration-response curve.

The structures appear in SMILES notation. Active and inactive are the calls of the source. No cut-off for these calls is given here.

Chain of Estrogen receptor/E3 ubiquitin-protein ligase XIAP (P03372 whole entry): as the sequence (P03372 whole entry, looked up) above
Chain of Estrogen receptor/E3 ubiquitin-protein ligase XIAP (P98170 whole entry): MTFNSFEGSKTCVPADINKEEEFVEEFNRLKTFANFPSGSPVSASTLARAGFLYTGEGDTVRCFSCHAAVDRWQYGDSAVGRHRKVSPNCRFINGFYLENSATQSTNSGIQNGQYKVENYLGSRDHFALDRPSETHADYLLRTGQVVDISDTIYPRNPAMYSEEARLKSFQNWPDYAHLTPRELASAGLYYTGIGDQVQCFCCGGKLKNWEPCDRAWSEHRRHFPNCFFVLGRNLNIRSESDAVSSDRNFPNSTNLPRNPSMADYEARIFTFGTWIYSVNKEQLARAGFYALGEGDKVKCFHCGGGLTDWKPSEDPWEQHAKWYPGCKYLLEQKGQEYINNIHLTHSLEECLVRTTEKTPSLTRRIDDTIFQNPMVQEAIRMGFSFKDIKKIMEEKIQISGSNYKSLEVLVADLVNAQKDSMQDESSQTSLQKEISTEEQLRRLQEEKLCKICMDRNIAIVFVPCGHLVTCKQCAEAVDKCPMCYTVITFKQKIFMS

The compound `CNCC(=O)N[C@H](C(=O)N1Cc2cc(OCCOCCOCCOCCOc3ccc(Oc4c(-c5ccc(O)cc5)sc5cc(O)ccc45)cc3)ccc2C[C@H]1C(=O)N[C@@H]1CCCc2ccccc21)C(C)(C)C` came in with a concentration giving a half-maximal response (EC50) in assay [1] of less than 1000 nM.

On to `CC/C(=C(\c1ccc(O)cc1)c1ccc(OCCN(C)C(=O)CCc2cn(CCOCCNc3cccc4c3C(=O)N(C3CCC(=O)NC3=O)C4=O)nn2)cc1)c1ccccc1` (configuration not stated), for which the outcome in assay [2] was Active.

With `CC/C(=C(\c1ccc(O)cc1)c1ccc(OCCN(C)C(=O)CCc2cn(CCCCCC(=O)N[C@H](C(=O)N3C[C@H](O)C[C@H]3C(=O)N[C@@H](C)c3ccc(-c4scnc4C)cc3)C(C)(C)C)nn2)cc1)c1ccccc1`, the outcome in assay [3] and in assay [5] was Active. The EC50 in assay [4] was determined as 5.3 nM. The result in assay [6] and in [7] was inactive.

`CC/C(=C(\c1ccc(O)cc1)c1ccc(OCCN(C)C(=O)CCc2cn(CCOCCOCCOCCNc3cccc4c3C(=O)N(C3CCC(=O)N(C)C3=O)C4=O)nn2)cc1)c1ccccc1` (configuration not stated): the result in [8] was inactive. The outcome in [9] was Active.

As to `CC[C@H](C)[C@H](NC(=O)[C@H](Cc1ccc(O)cc1)NC(=O)[C@@H]1CC(O)CN1C(=O)[C@H](C)NC(=O)[C@H](CC(C)C)NC(=O)CCCCCCC(=O)NCC(=O)OC1CC[C@H]2[C@@H]3CCc4cc(O)ccc4[C@H]3CC[C@]12C)C(=O)O` (some centres not stated), a half-maximal effect in [10] (EC50) was put at 16000 nM.

In assay [1], `CC/C(=C(\c1ccc(O)cc1)c1ccc(OCCN(C)C(=O)COCCOCCOCCOc2cccc(C(=O)c3csc([C@@H]4CCCN4C(=O)[C@@H](NC(=O)[C@H](C)NC)C4CCCCC4)n3)c2)cc1)c1ccccc1` had a half-maximal effective concentration (EC50) of 10 nM.

As to `CC/C(=C(\c1ccc(O)cc1)c1ccc(OCCN(C)C(=O)CCc2cn(CCCC(=O)N[C@H](C(=O)N3C[C@@H](O)C[C@H]3C(=O)N[C@@H](C)c3ccc(-c4scnc4C)cc3)C(C)(C)C)nn2)cc1)c1ccccc1`, in assay [11], the outcome was inactive.

`CC/C(=C(\c1ccc(O)cc1)c1ccc(OCCN(C)C(=O)CCc2cn(CCOCCOCCOCCNc3cccc4c3C(=O)N(C3CCC(=O)NC3=O)C4=O)nn2)cc1)c1ccccc1` (configuration not stated): the outcome in [2] was Active. In addition, the outcome in assay [12], in assay [14] and in assay [15] was inactive. Also, in assay [13], the EC50 was determined as 11.9 nM.

Turning to `CC/C(=C(\c1ccc(O)cc1)c1ccc(OCCN(C)C(=O)CCc2cn(CCCC(=O)N[C@H](C(=O)N3C[C@H](O)C[C@H]3C(=O)N[C@@H](C)c3ccc(-c4scnc4C)cc3)C(C)(C)C)nn2)cc1)c1ccccc1`, the result in assay [3] and in assay [5] was Active. In addition, the concentration for a half-maximal effect (EC50) in assay [4] was 4.5 nM. Further, the outcome in assay [6] and in [7] was inactive.
